Test results: ChEMBL document CHEMBL1687738, “Effect of Candida glabrata FKS1 and FKS2 mutations on echinocandin sensitivity and kinetics of 1,3-beta-D-glucan synthase: implication for the existing susceptibility breakpoint” (Antimicrob Agents Chemother, 2009)
≈ marks a conversion by molar mass, not a printed value. Starred links: 1 amine or outer side, 2 acyl side, 3 side chain; linkers in the order of their positions; H or OH if unused. Positions of bridges follow the written chain, without caps; N, C: chain ends. Non-standard residues stand in square brackets, D forms with d. Residues, ends and D or L forms follow the SMILES beside them. *: point of attachment. hTyr(3S-OH,4S-OH,3'-OSO3H) = N[C@H](C(=O)O)[C@H](O)[C@@H](O)c1ccc(O)c(OS(=O)(=O)O)c1; Orn(4R-OH,5R-OH) = O=C([C@H](C[C@@H](O)[C@@H](O)N[*:3])N[*:1])[*:2]; Pro(3S-OH,4S-Me) = C[C@H]1CN[C@H](C(=O)O)[C@H]1O; X1 = CCCCCOc1ccc(-c2cc(-c3ccc(C(=O)*)cc3)no2)cc1; Gln(3R-OH) = NC(=O)C[C@@H](O)[C@H](N)C(=O)O; Hyp = O=C(O)[C@@H]1C[C@@H](O)CN1

What was measured:
[1] = tested on: Nakaseomyces glabratus; test: Antifungal activity against Candida glabrata isolate 3168 expressing wild type Fks1p and Fks2p by CLSI method; type: functional
How it was run: (§1)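 Broth microdilution MIC per CLSI M27-A3 in RPMI 1640 medium without serum. Caspofungin and micafungin stocks in sterile water; anidulafungin stock in 100% DMSO; stocks kept at −86°C.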

[2] = tested on: Nakaseomyces glabratus; test: Antifungal activity against Candida glabrata isolate 42997 expressing Fks1p F625S mutant and wild type Fks2p by CLSI method; type: functional; how it was run: as §1
[3] = tested on: Nakaseomyces glabratus; test: Antifungal activity against Candida glabrata isolate 5847 expressing Fks1p S629P mutant and wild type Fks2p by CLSI method; type: functional; how it was run: as §1
[4] = tested on: Nakaseomyces glabratus; test: Antifungal activity against Candida glabrata isolate 3169 expressing Fks1p D632E mutant and wild type Fks2p by CLSI method; type: functional; how it was run: as §1
[5] = tested on: Nakaseomyces glabratus; test: Antifungal activity against Candida glabrata isolate 31498 expressing wild type Fks1p and Fks2p F659 deletion mutant by CLSI method; type: functional; how it was run: as §1
[6] = tested on: Nakaseomyces glabratus; test: Antifungal activity against Candida glabrata isolate 234 expressing wild type Fks1p and Fks2p F659V mutant by CLSI method; type: functional; how it was run: as §1
[7] = tested on: Nakaseomyces glabratus; test: Antifungal activity against Candida glabrata isolate 41400 expressing wild type Fks1p and Fks2p D666G mutant by CLSI method; type: functional; how it was run: as §1
[8] = tested on: Nakaseomyces glabratus; test: Antifungal activity against Candida glabrata isolate 5416 expressing wild type Fks1p and Fks2p W1375L mutant by CLSI method; type: functional; how it was run: as §1
[9] = tested on: Nakaseomyces glabratus; test: Antifungal activity against Candida glabrata ATCC 90030 expressing wild type Fks1p and Fks2p by CLSI method in presence of 50% human serum; type: functional
How it was run: (§2)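 Broth microdilution MIC per CLSI M27-A3 in RPMI 1640 supplemented with 50% serum. Caspofungin and micafungin stocks in sterile water; anidulafungin stock in 100% DMSO; stocks kept at −86°C.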

[10] = tested on: Nakaseomyces glabratus; test: Antifungal activity against Candida glabrata isolate 218 expressing wild type Fks1p and Fks2p by CLSI method in presence of 50% human serum; type: functional; how it was run: as §2
[11] = tested on: Nakaseomyces glabratus; test: Antifungal activity against Candida glabrata isolate 3168 expressing wild type Fks1p and Fks2p by CLSI method in presence of 50% human serum; type: functional; how it was run: as §2
[12] = tested on: Nakaseomyces glabratus; test: Antifungal activity against Candida glabrata isolate 42997 expressing Fks1p F625S mutant and wild type Fks2p by CLSI method in presence of 50% human serum; type: functional; how it was run: as §2
[13] = tested on: Nakaseomyces glabratus; test: Antifungal activity against Candida glabrata isolate 5847 expressing Fks1p S629P mutant and wild type Fks2p by CLSI method in presence of 50% human serum; type: functional; how it was run: as §2
[14] = tested on: Nakaseomyces glabratus; test: Antifungal activity against Candida glabrata isolate 21900 expressing Fks1p D632G mutant and wild type Fks2p by CLSI method in presence of 50% human serum; type: functional; how it was run: as §2
[15] = tested on: Nakaseomyces glabratus; test: Antifungal activity against Candida glabrata isolate 3169 expressing Fks1p D632E mutant and wild type Fks2p by CLSI method in presence of 50% human serum; type: functional; how it was run: as §2
[16] = tested on: Nakaseomyces glabratus; test: Antifungal activity against Candida glabrata isolate 31498 expressing wild type Fks1p and Fks2p F659 deletion mutant by CLSI method in presence of 50% human serum; type: functional; how it was run: as §2
[17] = tested on: Nakaseomyces glabratus; test: Antifungal activity against Candida glabrata isolate 234 expressing wild type Fks1p and Fks2p F659V mutant by CLSI method in presence of 50% human serum; type: functional; how it was run: as §2
[18] = tested on: Nakaseomyces glabratus; test: Antifungal activity against Candida glabrata isolate 41026 expressing wild type Fks1p and Fks2p F659S mutant by CLSI method in presence of 50% human serum; type: functional; how it was run: as §2
[19] = tested on: Nakaseomyces glabratus; test: Antifungal activity against Candida glabrata isolate 3830 expressing wild type Fks1p and Fks2p S663P mutant by CLSI method in presence of 50% human serum; type: functional; how it was run: as §2
[20] = tested on: Nakaseomyces glabratus; test: Antifungal activity against Candida glabrata isolate 41400 expressing wild type Fks1p and Fks2p D666G mutant by CLSI method in presence of 50% human serum; type: functional; how it was run: as §2
[21] = tested on: Nakaseomyces glabratus; test: Antifungal activity against Candida glabrata isolate 51916 expressing wild type Fks1p and Fks2p P667T mutant by CLSI method in presence of 50% human serum; type: functional; how it was run: as §2
[22] = Inhibition of Candida glabrata isolate 218 wild type 1,3-beta-D-glucan synthase; parameters: species or system Nakaseomyces glabratus
How it was run: (§3)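 Cells grown in YPD broth at 35°C with vigorous shaking to early stationary phase. Membrane protein extracted and glucan synthase partially purified by product entrapment. Filtration polymerization assay measured [3H]glucose incorporation into product, started by adding enzyme. Echinocandin serial dilutions spanned 0.01–10,000 ng/ml, with 1% DMSO controls for anidulafungin. IC50 from variable-slope sigmoidal fit.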

[23] = Inhibition of Candida glabrata isolate 3168 wild type 1,3-beta-D-glucan synthase; parameters: species or system Nakaseomyces glabratus; how it was run: as §3
[24] = target: 1,3-beta-glucan synthase component FKS1 (Candida glabrata, UniProt E2GKZ4, F625S); test: Inhibition of Candida glabrata isolate 42997 1,3-beta-D-glucan synthase Fks1p F625S mutant/wild type Fks2p; parameters: species or system Nakaseomyces glabratus; how it was run: as §3
[25] = target: 1,3-beta-glucan synthase component FKS1 (Candida glabrata, UniProt E2GKZ4, S629P); test: Inhibition of Candida glabrata isolate 5847 1,3-beta-D-glucan synthase Fks1p S629P mutant/wild type Fks2p; parameters: species or system Nakaseomyces glabratus; how it was run: as §3
[26] = target: 1,3-beta-glucan synthase component FKS1 (Candida glabrata, UniProt E2GKZ4, D632G); test: Inhibition of Candida glabrata isolate 21900 1,3-beta-D-glucan synthase Fks1p D632G mutant/wild type Fks2p; parameters: species or system Nakaseomyces glabratus; how it was run: as §3
[27] = target: 1,3-beta-glucan synthase component FKS1 (Candida glabrata, UniProt E2GKZ4, D632E); test: Inhibition of Candida glabrata isolate 3169 1,3-beta-D-glucan synthase Fks1p D632E mutant/wild type Fks2p; parameters: species or system Nakaseomyces glabratus; how it was run: as §3
[28] = Inhibition of Candida glabrata isolate 42971 1,3-beta-D-glucan synthase Fks1p D632Y mutant/Fks2p R1377STOP mutant; parameters: species or system Nakaseomyces glabratus; how it was run: as §3
[29] = Inhibition of Candida glabrata isolate 31498 1,3-beta-D-glucan synthase wild type Fks1p/Fks2p F659 deletion mutant; parameters: species or system Nakaseomyces glabratus; how it was run: as §3
[30] = target: 1,3-beta-glucan synthase (Candida glabrata, UniProt F5BCZ9, F659S); test: Inhibition of Candida glabrata isolate 41026 1,3-beta-D-glucan synthase wild type Fks1p/Fks2p F659S mutant; parameters: species or system Nakaseomyces glabratus; how it was run: as §3
[31] = target: 1,3-beta-glucan synthase (Candida glabrata, UniProt F5BCZ9, S663P); test: Inhibition of Candida glabrata isolate 3830 1,3-beta-D-glucan synthase wild type Fks1p/Fks2p S663P mutant; parameters: species or system Nakaseomyces glabratus; how it was run: as §3
[32] = target: 1,3-beta-glucan synthase (Candida glabrata, UniProt F5BCZ9, D666E); test: Inhibition of Candida glabrata isolate 42031 1,3-beta-D-glucan synthase wild type Fks1p/Fks2p D666E mutant; parameters: species or system Nakaseomyces glabratus; how it was run: as §3
[33] = target: 1,3-beta-glucan synthase (Candida glabrata, UniProt F5BCZ9, P667T); test: Inhibition of Candida glabrata isolate 51916 1,3-beta-D-glucan synthase wild type Fks1p/Fks2p P667T mutant; parameters: species or system Nakaseomyces glabratus; how it was run: as §3
[34] = target: 1,3-beta-glucan synthase (Candida glabrata, UniProt F5BCZ9, W1375L); test: Inhibition of Candida glabrata isolate 5416 1,3-beta-D-glucan synthase wild type Fks1p/Fks2p W1375L mutant; parameters: species or system Nakaseomyces glabratus; how it was run: as §3
[35] = tested on: Nakaseomyces glabratus; test: Ratio of IC50 for Candida glabrata wild type 1,3-beta-glucan synthase to IC50 for Candida glabrata 1,3-beta-glucan synthase mutant

1,3-beta-glucan synthase component FKS1 (Candida glabrata, UniProt E2GKZ4, F625S), sequence (E2GKZ4 entry or part of it F625S): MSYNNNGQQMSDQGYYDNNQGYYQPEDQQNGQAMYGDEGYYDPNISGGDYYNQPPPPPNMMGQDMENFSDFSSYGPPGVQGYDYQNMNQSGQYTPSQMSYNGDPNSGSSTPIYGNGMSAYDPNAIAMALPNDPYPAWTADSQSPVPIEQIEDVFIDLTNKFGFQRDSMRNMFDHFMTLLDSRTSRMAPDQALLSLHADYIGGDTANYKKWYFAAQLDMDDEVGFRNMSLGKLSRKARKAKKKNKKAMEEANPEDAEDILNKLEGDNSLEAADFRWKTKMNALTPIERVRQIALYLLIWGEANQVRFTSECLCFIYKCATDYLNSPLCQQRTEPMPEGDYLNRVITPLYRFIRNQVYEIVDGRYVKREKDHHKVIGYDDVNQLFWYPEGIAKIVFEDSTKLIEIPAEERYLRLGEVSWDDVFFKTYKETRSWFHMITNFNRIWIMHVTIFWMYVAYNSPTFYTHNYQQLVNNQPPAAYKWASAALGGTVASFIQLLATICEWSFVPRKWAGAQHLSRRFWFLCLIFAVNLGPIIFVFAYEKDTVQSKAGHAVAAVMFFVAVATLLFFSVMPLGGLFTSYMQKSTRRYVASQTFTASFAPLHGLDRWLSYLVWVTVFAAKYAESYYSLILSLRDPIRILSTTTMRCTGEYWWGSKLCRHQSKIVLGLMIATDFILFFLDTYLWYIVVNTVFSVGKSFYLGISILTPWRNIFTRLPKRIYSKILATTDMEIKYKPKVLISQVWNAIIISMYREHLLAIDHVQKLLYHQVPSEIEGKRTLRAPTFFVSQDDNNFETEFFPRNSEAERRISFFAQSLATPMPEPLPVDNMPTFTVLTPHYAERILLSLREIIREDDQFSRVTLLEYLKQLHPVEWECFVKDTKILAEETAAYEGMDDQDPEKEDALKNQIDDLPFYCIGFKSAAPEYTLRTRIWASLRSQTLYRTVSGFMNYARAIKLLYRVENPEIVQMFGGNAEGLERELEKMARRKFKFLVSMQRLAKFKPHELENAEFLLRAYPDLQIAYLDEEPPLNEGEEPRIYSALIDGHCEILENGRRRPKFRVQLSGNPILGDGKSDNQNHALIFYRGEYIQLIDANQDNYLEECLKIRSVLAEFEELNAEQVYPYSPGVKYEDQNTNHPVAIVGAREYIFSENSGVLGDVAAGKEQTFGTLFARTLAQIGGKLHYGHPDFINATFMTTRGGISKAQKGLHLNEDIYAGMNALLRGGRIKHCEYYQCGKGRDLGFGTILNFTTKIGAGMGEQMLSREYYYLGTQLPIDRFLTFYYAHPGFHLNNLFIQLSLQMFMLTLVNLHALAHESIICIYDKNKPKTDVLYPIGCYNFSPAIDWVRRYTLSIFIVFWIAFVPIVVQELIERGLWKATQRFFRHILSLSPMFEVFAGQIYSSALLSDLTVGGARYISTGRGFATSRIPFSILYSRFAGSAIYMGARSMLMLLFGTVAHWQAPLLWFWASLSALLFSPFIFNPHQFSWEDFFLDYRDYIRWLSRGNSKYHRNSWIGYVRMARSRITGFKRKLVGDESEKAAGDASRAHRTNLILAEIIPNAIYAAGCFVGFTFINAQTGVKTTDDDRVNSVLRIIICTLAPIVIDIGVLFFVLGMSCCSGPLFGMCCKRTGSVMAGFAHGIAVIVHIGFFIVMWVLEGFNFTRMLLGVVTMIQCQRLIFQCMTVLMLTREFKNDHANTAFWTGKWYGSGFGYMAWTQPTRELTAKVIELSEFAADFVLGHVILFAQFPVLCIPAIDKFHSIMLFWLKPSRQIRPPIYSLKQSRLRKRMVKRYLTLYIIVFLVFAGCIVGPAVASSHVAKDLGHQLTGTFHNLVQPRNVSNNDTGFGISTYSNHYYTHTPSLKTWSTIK
1,3-beta-glucan synthase (Candida glabrata, UniProt F5BCZ9, W1375L), sequence (F5BCZ9 entry or part of it W1375L): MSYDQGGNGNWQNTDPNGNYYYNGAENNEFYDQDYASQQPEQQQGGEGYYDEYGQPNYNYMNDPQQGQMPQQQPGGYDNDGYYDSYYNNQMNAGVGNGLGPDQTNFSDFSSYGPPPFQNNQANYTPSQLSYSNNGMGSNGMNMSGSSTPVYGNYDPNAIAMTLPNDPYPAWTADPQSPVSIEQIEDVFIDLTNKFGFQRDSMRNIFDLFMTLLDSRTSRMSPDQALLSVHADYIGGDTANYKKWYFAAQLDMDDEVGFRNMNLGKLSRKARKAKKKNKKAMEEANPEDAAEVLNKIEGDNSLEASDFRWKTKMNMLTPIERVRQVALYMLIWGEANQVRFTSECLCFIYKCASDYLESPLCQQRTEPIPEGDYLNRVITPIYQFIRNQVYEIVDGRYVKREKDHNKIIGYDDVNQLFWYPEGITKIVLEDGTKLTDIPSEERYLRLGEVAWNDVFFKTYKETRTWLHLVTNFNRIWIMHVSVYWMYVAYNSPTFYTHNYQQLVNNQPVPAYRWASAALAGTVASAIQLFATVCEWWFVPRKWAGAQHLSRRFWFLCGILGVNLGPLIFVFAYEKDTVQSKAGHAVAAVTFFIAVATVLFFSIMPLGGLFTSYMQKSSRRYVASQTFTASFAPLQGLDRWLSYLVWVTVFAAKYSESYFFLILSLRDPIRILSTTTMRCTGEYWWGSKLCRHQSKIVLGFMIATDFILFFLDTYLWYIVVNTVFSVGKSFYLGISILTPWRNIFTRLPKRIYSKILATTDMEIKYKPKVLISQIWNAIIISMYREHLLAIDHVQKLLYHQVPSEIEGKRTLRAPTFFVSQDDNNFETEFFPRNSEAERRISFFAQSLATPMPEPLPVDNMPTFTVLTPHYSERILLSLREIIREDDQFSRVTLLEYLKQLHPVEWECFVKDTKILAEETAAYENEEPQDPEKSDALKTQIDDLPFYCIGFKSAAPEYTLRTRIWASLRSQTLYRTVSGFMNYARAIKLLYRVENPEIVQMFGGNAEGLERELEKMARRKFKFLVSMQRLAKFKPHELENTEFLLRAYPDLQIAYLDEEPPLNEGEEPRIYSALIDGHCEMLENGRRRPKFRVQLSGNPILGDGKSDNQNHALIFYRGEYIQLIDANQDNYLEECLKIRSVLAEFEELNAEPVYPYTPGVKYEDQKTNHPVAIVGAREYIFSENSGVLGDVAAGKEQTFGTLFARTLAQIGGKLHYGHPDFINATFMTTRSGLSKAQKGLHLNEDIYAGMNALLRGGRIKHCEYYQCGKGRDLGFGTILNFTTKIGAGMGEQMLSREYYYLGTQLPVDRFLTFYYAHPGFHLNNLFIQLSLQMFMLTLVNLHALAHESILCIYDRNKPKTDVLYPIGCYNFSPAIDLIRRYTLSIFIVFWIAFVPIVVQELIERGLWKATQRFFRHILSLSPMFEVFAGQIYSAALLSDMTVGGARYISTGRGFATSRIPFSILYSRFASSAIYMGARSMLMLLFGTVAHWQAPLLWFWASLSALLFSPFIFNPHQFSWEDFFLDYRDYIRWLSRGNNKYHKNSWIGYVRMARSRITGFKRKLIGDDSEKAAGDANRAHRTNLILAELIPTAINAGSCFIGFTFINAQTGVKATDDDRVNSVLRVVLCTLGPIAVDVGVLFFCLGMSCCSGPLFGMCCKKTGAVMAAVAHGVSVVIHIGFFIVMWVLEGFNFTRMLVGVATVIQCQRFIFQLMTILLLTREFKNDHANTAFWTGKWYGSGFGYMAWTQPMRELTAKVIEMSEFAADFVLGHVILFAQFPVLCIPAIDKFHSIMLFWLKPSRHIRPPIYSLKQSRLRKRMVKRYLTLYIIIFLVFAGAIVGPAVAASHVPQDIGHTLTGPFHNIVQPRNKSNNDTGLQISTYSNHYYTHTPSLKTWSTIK

| Compound | MIC [1] [µg/mL] | MIC [2] [µg/mL] | MIC [3] [µg/mL] | MIC [4] [µg/mL] | MIC [5] [µg/mL] | MIC [6] [µg/mL] | MIC [7] [µg/mL] | MIC [8] [µg/mL] | MIC [9] [µg/mL] | MIC [10] [µg/mL] | MIC [11] [µg/mL] | MIC [12] [µg/mL] | MIC [13] [µg/mL] | MIC [14] [µg/mL] | MIC [15] [µg/mL] | MIC [16] [µg/mL] | MIC [17] [µg/mL] | MIC [18] [µg/mL] | MIC [19] [µg/mL] | MIC [20] [µg/mL] | other results |
| --- | --- | --- | --- | --- | --- | --- | --- | --- | --- | --- | --- | --- | --- | --- | --- | --- | --- | --- | --- | --- | --- |
| CC[C@H](C)C[C@H](C)CCCCCCCCC(=O)N[C@H]1C[C@@H](O)[C@@H](NCCN)NC(=O)[C@@H]2[C@@H](O)CCN2C(=O)[C@H]([C@H](O)CCN)NC(=O)[C@H]([C@H](O)[C@@H](O)c2ccc(O)cc2)NC(=O)[C@@H]2C[C@@H](O)CN2C(=O)[C@H]([C@@H](C)O)NC1=O [CASPOFUNGIN] | 0.06 (≈ 0.0549 µM) | 8 (≈ 7.32 µM) | 8 (≈ 7.32 µM) | 2.52 (≈ 2.3 µM) | 2 (≈ 1.83 µM) | 4 (≈ 3.66 µM) | 4 (≈ 3.66 µM) | 4 (≈ 3.66 µM) | 0.12 | 0.25 | 0.12 | 8 | 8 | 16 | 8 | 8 | 8 | 16 | 16 | 8 | MIC [21]: 8 µg/mL; IC50 [22]: 0.00311 µg/mL (≈ 0.00284 µM); IC50 [23]: 0.00179 µg/mL (≈ 0.00164 µM); IC50 [24]: 638 nM; IC50 [25]: 4560 nM; IC50 [26]: 692 nM; IC50 [27]: 772 nM; IC50 [28]: 5.2485 µg/mL (≈ 4.8 µM); IC50 [29]: 0.1172 µg/mL (≈ 0.107 µM); IC50 [30]: 973 nM; IC50 [31]: 4680 nM; IC50 [32]: 236 nM; IC50 [33]: 152 nM; IC50 [34]: 556 nM; Ratio IC50 [35]: 267 |
| CCCCCOc1ccc(-c2cc(-c3ccc(C(=O)N[C@H]4C[C@@H](O)[C@@H](O)NC(=O)[C@@H]5[C@@H](O)[C@@H](C)CN5C(=O)[C@H]([C@H](O)CC(N)=O)NC(=O)[C@H]([C@H](O)[C@@H](O)c5ccc(O)c(OS(=O)(=O)O)c5)NC(=O)[C@@H]5C[C@@H](O)CN5C(=O)[C@H]([C@@H](C)O)NC4=O)cc3)no2)cc1 [MICAFUNGIN] (X1-[Orn(4R-OH,5R-OH)]T[Hyp][hTyr(3S-OH,4S-OH,3'-OSO3H)][Gln(3R-OH)][Pro(3S-OH,4S-Me)]; lactam 1-C) | 0.06 (≈ 0.0472 µM) | 0.5 (≈ 0.394 µM) | 2 (≈ 1.57 µM) | 2.52 (≈ 1.98 µM) | 4 (≈ 3.15 µM) | 1 (≈ 0.787 µM) | 0.12 (≈ 0.0945 µM) | 0.25 (≈ 0.197 µM) | 0.25 | 1 | 0.5 | 4 | 8 | 8 | 8 | 8 | 8 | 16 | 8 | 4 | MIC [21]: 4 µg/mL; IC50 [22]: 0.00056 µg/mL (≈ 0.000441 µM); IC50 [23]: 0.00129 µg/mL (≈ 0.00102 µM); IC50 [24]: 99.4 nM; IC50 [25]: 673 nM; IC50 [26]: 270 nM; IC50 [27]: 350 nM; IC50 [28]: 0.4134 µg/mL (≈ 0.325 µM); IC50 [29]: 0.1235 µg/mL (≈ 0.0972 µM); IC50 [30]: 840 nM; IC50 [31]: 2020 nM; IC50 [32]: 69.8 nM; IC50 [33]: 87.3 nM; IC50 [34]: 39.9 nM; Ratio IC50 [35]: 60 |
